We go through seven compounds from ChEMBL document CHEMBL1126987, “Modulation of GABAA receptor function by benz[e]indenes and phenanthrenes” (J Med Chem, 1993).

Activity calls are given as the source filed them. No cut-off for these calls is given here.

Experiment [1] concerns the target GABA-A receptor; anion channel. In words: Dissociation constant (Kd) determined in Scatchard analysis of 35[S]-TBPS binding. The experiment is classed as protein-complex assay, Rattus norvegicus. The essentials: (§1)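 Scatchard analysis of [35S]-TBPS binding to rat brain membranes, with compounds dissolved in DMSO at a final assay concentration of 0.25%. Run in triplicate with triplicate determinations per point. Kd and Bmax were taken from linear regression of Scatchard-transformed data. TBPS alone vs TBPS plus test compound was compared by Student's t test.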

For experiment [2], the target named is GABA-A receptor; anion channel. Put plainly: Inhibition of GABA-A receptor by displacement of 35[S]-TBPS. Type of experiment: protein-complex assay, Rattus norvegicus. A digest of the protocol:
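[35S]-TBPS displacement on rat brain membranes, with compounds dissolved in DMSO at a final assay concentration of 0.25%. IC50 was obtained by logistic analysis.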

Experiment [3] deals with T1, GABA-A receptor; anion channel (Rattus norvegicus) (UniProt O09028+P15431+P18506+P18508+P19969+P20236+P23574+P23576+P28471+P28473+P30191+P62813+P63079+P63138+Q91ZM7+Q9ES14). In words: Maximal binding constant (Bmax) determined in Scatchard analysis of 35[S]-TBPS binding. The experiment is classed as protein-complex assay. The essentials:
as §1

Experiment [4] has as its target T1, GABA-A receptor; anion channel (Rattus norvegicus). Put plainly: Percent response without GABA relative to current produced by 1 uM GABA alone in rat hippocampal cells (gated current). The experiment is classed as functional, cell-based. Particulars: Hippocampus. A digest of the protocol: (§2)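 Whole-cell patch clamp on rat hippocampal cells. Current gated by 10 μM compound without GABA is expressed as percent of the current evoked by 1 μM GABA on the same cell.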

The target is the same in experiment [5]. In words: (§3) Percent response with 1 uM GABA relative to current produced by 1 uM GABA alone in rat hippocampal cells. Type of experiment: functional, cell-based. The following applies: Hippocampus. A digest of the protocol:
(§4)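 Whole-cell patch clamp on rat hippocampal cells. Current with 1 μM GABA plus 1 μM compound is expressed as percent of the current from 1 μM GABA alone.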

In experiment [6] the target is Gamma-aminobutyric acid receptor subunit gamma-1 (Rattus norvegicus) (UniProt P23574). Put plainly: Percent response without GABA relative to current produced by 1 uM GABA alone in rat hippocampal cells (No response). The experiment is classed as functional, cell-based. Particulars: Hippocampus. The essentials:
as §2

For experiment [7] the target is unchanged. Described as §3. The experiment is classed as functional, cell-based. The following applies: Hippocampus. A digest of the protocol: as §4

Sequence of Gamma-aminobutyric acid receptor subunit gamma-1 (Rattus norvegicus) (P23574 whole entry): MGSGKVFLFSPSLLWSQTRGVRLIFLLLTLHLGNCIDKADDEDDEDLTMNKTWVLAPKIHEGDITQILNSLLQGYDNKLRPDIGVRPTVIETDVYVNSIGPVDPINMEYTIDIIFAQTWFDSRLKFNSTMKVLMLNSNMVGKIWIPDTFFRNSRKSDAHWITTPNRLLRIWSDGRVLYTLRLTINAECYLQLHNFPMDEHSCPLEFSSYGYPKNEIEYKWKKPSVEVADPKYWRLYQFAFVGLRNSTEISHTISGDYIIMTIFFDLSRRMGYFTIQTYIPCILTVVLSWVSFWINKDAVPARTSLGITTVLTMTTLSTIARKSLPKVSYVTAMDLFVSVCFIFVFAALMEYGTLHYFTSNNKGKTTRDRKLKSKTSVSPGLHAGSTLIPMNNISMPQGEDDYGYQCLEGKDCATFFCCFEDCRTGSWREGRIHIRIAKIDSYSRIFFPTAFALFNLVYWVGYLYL

The Kd is the constant that tells how readily two partners part at equilibrium. The term IC50 denotes the concentration that inhibits the measured activity by half. The low end stands for higher potency, the high end for lower potency. `CC(=O)C1CC[C@H]2[C@@H]3CC[C@H]4C[C@H](O)CC[C@]4(C)[C@H]3CC[C@]12C` (some centres not stated): the Kd in experiment [1] was < 0.08 µM. In addition, the IC50 in experiment [2] is 0.18 µM. Moreover, in experiment [3], the Bmax (pM (mg of protein)-1) came to 1.22. Besides, the Activity in experiment [4] was determined as 30. Besides, the Response in experiment [5] is 195%.

`CC(=O)[C@@]1(C)CCC2C(CC[C@H]3C[C@H](O)CC[C@]23C)C1` (some centres not stated) gave an IC50 in experiment [2] of 7.06 µM. The compound also gave a Response in experiment [5] of 108%.

Compound `C[C@]1(CC#N)CCC2C(CC[C@H]3C[C@H](O)CC[C@]23C)C1` (some centres not stated) returned a half-inhibitory concentration (IC50) in experiment [2] of 3.27 µM. Further, in experiment [4], the Activity was 8. Moreover, in experiment [5], the Response is 106%.

For `C[C@]12CCC3C[C@H](CCO)CCC3C1CCC2=O` (some centres not stated), the IC50 in experiment [2] came to 44.1 µM. Moreover, the Response in experiment [5] came out at 127%.

Take `C[C@]12CCC3C[C@H](CCO)CCC3C1CC[C@@H]2C#N` (some centres not stated): the IC50 in experiment [2] is 4.5 µM. The result in experiment [6] was inactive. In experiment [7], the Response came out at 346%.

In turn, `CC(=O)[C@H]1CCC2C3CC[C@@H](CCO)CC3CC[C@@]21C` (some centres not stated) had an IC50 in experiment [2] of 5.82 µM. Also, in experiment [3], the Bmax (pM (mg of protein)-1) was determined as 1.04. The compound also displayed a Response in experiment [5] of 489%.

Compound `CC(=O)C[C@@]1(C)CCC2C(CC[C@H]3C[C@H](O)CC[C@]23C)C1` (some centres not stated) gave an IC50 in experiment [2] of 3.98 µM. This compound returned a Bmax (pM (mg of protein)-1) in experiment [3] of 1.15. In experiment [4], this compound displayed an Activity of 1. In experiment [5], this compound yielded a Response of 113%.
